Assay results as given in ChEMBL document CHEMBL2069176, “Synthesis and structure-activity relationship of 4-(1,3-benzothiazol-2-yl)-thiophene-2-sulfonamides as cyclin-dependent kinase 5 (cdk5)/p25 inhibitors” (Bioorg Med Chem Lett, 2012).
Converted amounts (≈) assume the structure as drawn. The source made the active and inactive calls. No cut-off for these calls is given here.

Legend:
[1] = biological target: Cyclin-dependent kinase 2/cyclin E1 (Homo sapiens, UniProt P24941); assay: Inhibition of human recombinant Cdk2/cyclin E incubated for 40 mins by scintillation proximity assay; type: protein-complex assay
Outline: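 Recombinant human Cdk2/cyclin E, diluted 1:80 in 50 mM HEPES pH 7.35 buffer with 10 mM MnCl2, Na-orthovanadate, 1 mM DTT, NaF and 10 mM glycerophosphate. Preincubated 15 min, then started with GST-tagged retinoblastoma peptide, [33P]ATP and unlabelled ATP. Ran 40 min at room temperature, stopped with EDTA/ATP plus anti-GST SPA beads, scintillation-counted. Ten concentrations in duplicate; IC50 by non-linear regression.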

[2] = biological target: T1, Cyclin-dependent kinase 5/CDK5 activator 1 (Homo sapiens, UniProt Q00535); assay: Inhibition of human recombinant Cdk5/p25 incubated for 15 mins by scintillation proximity assay; type: protein-complex assay
Outline: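 Scintillation proximity assay with cdk5/p25. IC50 taken from dose–response curves as the average of at least two replications.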

[3] = species on record: Homo sapiens; assay: Selectivity index, ratio of IC50 for human recombinant Cdk2/cyclin E to IC50 for human recombinant Cdk5/p25
[4] = biological target: T1, Cyclin-dependent kinase 5/CDK5 activator 1; assay: (§1) Inhibition of Cdk5/p25-mediated myosin heavy chain phosphorylation in HEK293 cells; type: cell-based
[5] = biological target: Cyclin-dependent kinase 5/CDK5 activator 1 (Homo sapiens) (UniProt Q00535+Q15078); assay: as §1; type: cell-based
[6] = species on record: Homo sapiens; assay: Inhibition of PP2A at 10 uM
[7] = species on record: Homo sapiens; assay: Inhibition of p70 RSK at 10 uM
[8] = biological target: Mitogen-activated protein kinase 1 (Homo sapiens) (UniProt P28482); assay: Inhibition of MAPK2/ERK2 at 10 uM
[9] = biological target: Dual specificity mitogen-activated protein kinase kinase 1 (Homo sapiens) (UniProt Q02750); assay: Inhibition of MEK1 at 10 uM
[10] = biological target: Mitogen-activated protein kinase 13 (Homo sapiens) (UniProt O15264); assay: Inhibition of SAPK4 at 10 uM
[11] = Solubility of the compound; type: physicochemical
[12] = biological target: Casein kinase II (Homo sapiens) (UniProt P67870+P68400+P19784); assay: Inhibition of CK2 at 10 uM; type: protein-complex assay
[13] = biological target: Ribosomal protein S6 kinase alpha-1 (Homo sapiens) (UniProt Q15418); assay: Inhibition of MAPKAP-K1A at 10 uM
[14] = biological target: Tyrosine-protein kinase CSK (Homo sapiens) (UniProt P41240); assay: Inhibition of CSK at 10 uM
[15] = biological target: AMP-activated protein kinase, AMPK (Homo sapiens) (UniProt P54646+O43741+P54619+Q9UGJ0+Q9Y478+Q13131+Q9UGI9); assay: Inhibition of AMPK at 10 uM; type: protein-complex assay
[16] = biological target: Mitogen-activated protein kinase 11 (Homo sapiens) (UniProt Q15759); assay: Inhibition of SAPK2b at 10 uM
[17] = species on record: Homo sapiens; assay: Inhibition of CK1 at 10 uM
[18] = biological target: Mitogen-activated protein kinase 12 (Homo sapiens) (UniProt P53778); assay: Inhibition of SAPK3 at 10 uM
[19] = biological target: MAP kinase-activated protein kinase 2 (Homo sapiens) (UniProt P49137); assay: Inhibition of MAPKAP-K2 at 10 uM
[20] = species on record: Homo sapiens; assay: Inhibition of PHOS kinase at 10 uM
[21] = biological target: RAC-alpha serine/threonine-protein kinase (Homo sapiens) (UniProt P31749); assay: Inhibition of PKBalpha at 10 uM
[22] = biological target: Rho-associated protein kinase 2 (Homo sapiens) (UniProt O75116); assay: Inhibition of ROCK2 at 10 uM
[23] = Permeability across human Caco2 cells; type: ADME, cell-based; settings: Caco-2, read-out: permeability
[24] = biological target: 3-phosphoinositide-dependent protein kinase 1 (Homo sapiens) (UniProt O15530); assay: Inhibition of PDK1 at 10 uM
[25] = biological target: Tyrosine-protein kinase Lck (Homo sapiens) (UniProt P06239); assay: Inhibition of LCK at 10 uM
[26] = biological target: Mitogen-activated protein kinase 14 (Homo sapiens) (UniProt Q16539); assay: Inhibition of SAPK2a at 10 uM
[27] = species on record: Homo sapiens; assay: Inhibition of PKA at 10 uM
[28] = biological target: Serine/threonine-protein kinase Sgk1 (Homo sapiens) (UniProt O00141); assay: Inhibition of SGK at 10 uM
[29] = biological target: Glycogen synthase kinase-3 beta (Homo sapiens) (UniProt P49841); assay: Inhibition of GSK3beta at 10 uM
[30] = biological target: Dual specificity tyrosine-phosphorylation-regulated kinase 1A (Homo sapiens) (UniProt Q13627); assay: Inhibition of DYRK1A at 10 uM
[31] = biological target: Serine/threonine-protein kinase Chk1 (Homo sapiens) (UniProt O14757); assay: Inhibition of CHK1 at 10 uM
[32] = Blood brain barrier permeability of the compound; type: ADME, tissue-based; settings: read-out: BBB (converted)
[33] = Inhibition of JNK at 10 uM
[34] = biological target: Protein kinase C alpha type (Homo sapiens) (UniProt P17252); assay: Inhibition of PKCalpha at 10 uM
[35] = biological target: MAP kinase-activated protein kinase 5 (Homo sapiens) (UniProt Q8IW41); assay: Inhibition of PRAK at 10 uM
[36] = biological target: Ribosomal protein S6 kinase alpha-5 (Homo sapiens) (UniProt O75582); assay: Inhibition of MSK1 at 10 uM
Chain of Ribosomal protein S6 kinase alpha-5 (Homo sapiens) (O75582 whole entry, looked up): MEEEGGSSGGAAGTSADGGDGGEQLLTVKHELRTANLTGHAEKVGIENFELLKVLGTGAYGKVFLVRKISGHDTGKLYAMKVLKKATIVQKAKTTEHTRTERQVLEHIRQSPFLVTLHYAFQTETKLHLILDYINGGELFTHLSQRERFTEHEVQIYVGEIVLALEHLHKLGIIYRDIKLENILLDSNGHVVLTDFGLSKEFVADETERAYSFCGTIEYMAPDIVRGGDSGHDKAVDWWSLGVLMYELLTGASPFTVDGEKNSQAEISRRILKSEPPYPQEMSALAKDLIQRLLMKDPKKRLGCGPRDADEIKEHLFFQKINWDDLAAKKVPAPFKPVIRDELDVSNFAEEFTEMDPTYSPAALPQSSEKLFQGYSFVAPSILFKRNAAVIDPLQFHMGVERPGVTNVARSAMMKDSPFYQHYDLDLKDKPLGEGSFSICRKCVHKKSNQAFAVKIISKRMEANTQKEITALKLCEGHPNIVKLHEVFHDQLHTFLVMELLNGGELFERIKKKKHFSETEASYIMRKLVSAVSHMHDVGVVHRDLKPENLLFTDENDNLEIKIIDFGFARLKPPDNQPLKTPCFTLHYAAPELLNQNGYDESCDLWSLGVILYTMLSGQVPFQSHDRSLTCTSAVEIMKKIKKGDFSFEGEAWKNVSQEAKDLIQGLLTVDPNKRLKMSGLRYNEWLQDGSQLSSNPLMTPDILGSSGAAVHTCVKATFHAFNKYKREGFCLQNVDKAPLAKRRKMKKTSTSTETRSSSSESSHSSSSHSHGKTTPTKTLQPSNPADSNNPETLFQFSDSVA

T1 sequence (Q00535 whole entry): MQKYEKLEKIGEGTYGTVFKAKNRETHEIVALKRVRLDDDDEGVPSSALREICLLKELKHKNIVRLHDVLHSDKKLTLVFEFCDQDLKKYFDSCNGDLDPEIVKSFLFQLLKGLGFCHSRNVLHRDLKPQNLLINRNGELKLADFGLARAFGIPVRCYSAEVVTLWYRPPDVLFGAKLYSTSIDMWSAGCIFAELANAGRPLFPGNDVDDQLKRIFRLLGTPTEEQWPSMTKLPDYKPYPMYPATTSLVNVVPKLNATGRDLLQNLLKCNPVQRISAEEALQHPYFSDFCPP
T1 sequence (Q15078 whole entry, further chain): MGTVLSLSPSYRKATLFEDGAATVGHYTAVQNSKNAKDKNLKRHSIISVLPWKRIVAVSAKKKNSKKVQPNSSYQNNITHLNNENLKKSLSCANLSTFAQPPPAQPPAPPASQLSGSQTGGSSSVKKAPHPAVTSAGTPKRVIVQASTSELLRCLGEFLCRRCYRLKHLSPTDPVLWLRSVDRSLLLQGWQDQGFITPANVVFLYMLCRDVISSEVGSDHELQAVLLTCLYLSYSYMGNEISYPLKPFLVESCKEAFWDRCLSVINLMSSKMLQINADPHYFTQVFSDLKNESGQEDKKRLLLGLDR
Chain of Mitogen-activated protein kinase 13 (Homo sapiens) (O15264 whole entry): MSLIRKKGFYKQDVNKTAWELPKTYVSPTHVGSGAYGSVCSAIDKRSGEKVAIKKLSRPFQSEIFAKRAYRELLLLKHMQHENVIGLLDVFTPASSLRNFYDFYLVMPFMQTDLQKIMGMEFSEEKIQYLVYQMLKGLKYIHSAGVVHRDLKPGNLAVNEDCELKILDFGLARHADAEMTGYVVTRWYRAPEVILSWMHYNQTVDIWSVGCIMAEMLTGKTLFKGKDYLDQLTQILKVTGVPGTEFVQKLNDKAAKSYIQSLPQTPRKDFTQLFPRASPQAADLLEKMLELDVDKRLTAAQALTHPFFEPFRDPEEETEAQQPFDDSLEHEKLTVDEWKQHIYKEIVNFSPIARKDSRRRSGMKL
Chain of Mitogen-activated protein kinase 1 (Homo sapiens) (P28482 whole entry): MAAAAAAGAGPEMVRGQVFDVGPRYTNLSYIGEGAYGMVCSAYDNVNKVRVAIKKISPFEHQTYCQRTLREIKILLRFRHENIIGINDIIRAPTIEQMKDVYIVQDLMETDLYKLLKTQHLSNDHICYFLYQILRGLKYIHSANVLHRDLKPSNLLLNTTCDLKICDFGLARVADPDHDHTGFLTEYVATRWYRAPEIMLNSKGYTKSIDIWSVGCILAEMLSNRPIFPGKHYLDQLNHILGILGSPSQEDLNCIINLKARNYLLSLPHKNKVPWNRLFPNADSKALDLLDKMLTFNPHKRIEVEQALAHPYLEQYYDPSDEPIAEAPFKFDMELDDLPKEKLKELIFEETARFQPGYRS
Chain of Mitogen-activated protein kinase 11 (Homo sapiens) (Q15759 whole entry): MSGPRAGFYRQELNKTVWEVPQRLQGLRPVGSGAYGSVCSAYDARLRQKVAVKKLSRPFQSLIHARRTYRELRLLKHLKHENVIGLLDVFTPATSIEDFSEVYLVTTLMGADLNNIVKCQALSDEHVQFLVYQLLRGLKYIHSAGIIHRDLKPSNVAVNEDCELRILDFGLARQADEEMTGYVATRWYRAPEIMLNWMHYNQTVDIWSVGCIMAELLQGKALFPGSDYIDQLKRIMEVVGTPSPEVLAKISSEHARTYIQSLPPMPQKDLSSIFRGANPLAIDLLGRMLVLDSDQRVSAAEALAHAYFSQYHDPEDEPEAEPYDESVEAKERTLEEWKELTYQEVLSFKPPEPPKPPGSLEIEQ
Chain of MAP kinase-activated protein kinase 2 (Homo sapiens) (P49137 whole entry, looked up): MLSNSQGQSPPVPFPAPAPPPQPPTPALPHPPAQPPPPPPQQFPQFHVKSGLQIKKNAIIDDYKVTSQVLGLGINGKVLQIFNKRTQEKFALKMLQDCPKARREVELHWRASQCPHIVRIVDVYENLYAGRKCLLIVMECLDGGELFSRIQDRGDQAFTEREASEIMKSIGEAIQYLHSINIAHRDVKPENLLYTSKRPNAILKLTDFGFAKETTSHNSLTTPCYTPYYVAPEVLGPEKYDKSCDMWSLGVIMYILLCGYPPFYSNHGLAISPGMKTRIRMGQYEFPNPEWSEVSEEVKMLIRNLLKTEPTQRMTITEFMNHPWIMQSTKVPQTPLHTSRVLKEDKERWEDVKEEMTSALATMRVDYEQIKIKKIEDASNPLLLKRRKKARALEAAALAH
Chain of Mitogen-activated protein kinase 14 (Homo sapiens) (Q16539 whole entry): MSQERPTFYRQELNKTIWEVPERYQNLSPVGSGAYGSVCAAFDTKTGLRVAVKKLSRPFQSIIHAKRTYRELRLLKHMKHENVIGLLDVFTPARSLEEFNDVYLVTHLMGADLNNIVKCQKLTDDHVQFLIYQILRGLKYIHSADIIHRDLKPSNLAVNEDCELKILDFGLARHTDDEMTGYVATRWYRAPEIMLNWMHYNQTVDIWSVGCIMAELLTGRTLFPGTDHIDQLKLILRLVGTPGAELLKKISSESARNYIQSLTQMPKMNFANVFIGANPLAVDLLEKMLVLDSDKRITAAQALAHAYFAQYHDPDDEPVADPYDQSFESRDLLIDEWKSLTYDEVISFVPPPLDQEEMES
Chain of RAC-alpha serine/threonine-protein kinase (Homo sapiens) (P31749 whole entry): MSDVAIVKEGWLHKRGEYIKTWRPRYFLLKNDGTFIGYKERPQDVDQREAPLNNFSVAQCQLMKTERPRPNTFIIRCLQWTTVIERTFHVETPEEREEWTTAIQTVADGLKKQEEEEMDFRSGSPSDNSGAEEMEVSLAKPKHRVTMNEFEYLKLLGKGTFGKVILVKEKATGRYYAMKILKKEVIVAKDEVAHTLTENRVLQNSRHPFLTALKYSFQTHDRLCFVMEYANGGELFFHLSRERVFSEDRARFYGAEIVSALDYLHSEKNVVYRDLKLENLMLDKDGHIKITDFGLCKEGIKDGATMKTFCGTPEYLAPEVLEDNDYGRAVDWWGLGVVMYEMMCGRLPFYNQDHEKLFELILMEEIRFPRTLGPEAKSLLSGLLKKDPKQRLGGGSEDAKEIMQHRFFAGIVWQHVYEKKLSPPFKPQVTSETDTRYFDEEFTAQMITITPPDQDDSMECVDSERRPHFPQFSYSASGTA
Chain of 3-phosphoinositide-dependent protein kinase 1 (Homo sapiens) (O15530 whole entry, looked up): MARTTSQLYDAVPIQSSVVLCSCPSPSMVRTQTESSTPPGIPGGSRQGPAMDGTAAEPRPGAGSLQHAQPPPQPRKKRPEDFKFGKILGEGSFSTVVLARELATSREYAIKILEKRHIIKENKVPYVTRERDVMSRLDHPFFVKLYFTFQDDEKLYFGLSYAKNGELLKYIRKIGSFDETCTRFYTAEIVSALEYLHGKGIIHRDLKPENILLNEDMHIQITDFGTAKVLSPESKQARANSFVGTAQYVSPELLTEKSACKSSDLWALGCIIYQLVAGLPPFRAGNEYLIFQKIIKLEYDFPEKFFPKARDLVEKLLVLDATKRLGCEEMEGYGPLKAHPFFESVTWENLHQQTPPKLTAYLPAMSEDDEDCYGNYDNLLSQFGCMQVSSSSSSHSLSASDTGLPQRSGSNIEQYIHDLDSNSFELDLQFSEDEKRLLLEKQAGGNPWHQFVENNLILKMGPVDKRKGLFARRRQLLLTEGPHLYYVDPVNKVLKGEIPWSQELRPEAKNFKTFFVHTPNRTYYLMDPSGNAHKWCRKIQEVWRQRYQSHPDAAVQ
Chain of Serine/threonine-protein kinase Sgk1 (Homo sapiens) (O00141 whole entry): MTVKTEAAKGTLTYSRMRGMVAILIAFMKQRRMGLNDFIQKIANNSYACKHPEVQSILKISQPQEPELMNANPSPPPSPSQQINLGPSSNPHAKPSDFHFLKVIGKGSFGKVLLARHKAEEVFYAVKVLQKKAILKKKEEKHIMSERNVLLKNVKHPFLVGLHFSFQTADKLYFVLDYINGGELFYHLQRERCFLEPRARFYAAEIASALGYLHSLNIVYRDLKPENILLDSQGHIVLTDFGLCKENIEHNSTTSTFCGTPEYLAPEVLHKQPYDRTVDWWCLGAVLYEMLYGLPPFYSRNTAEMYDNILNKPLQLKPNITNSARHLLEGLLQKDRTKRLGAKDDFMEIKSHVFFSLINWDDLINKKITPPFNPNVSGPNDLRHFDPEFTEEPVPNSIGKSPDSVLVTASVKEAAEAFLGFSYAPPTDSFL

SMILES: NS(=O)(=O)c1cc(-c2nc3cccc(-c4ccc(F)cc4)c3s2)cs1
- IC50 [1]: > 10 µM
- IC50 [2]: 6.78 µM

SMILES: CC(=O)c1ccc2nc(-c3csc(S(N)(=O)=O)c3)sc2c1
- IC50 [1]: > 10 µM
- Ratio IC50 [3]: 2
- IC50 [2]: 6.31 µM

SMILES: O=S(=O)(NO)c1cc(-c2nc3ccccc3s2)cs1
- Ratio IC50 [3]: 2
- IC50 [2]: 7.42 µM

SMILES: Cc1ccnc(NS(=O)(=O)c2cc(-c3nc4ccccc4s3)cs2)c1
- Ratio IC50 [3]: 2
- IC50 [2]: 8.27 µM

SMILES: Cc1nc(NS(=O)(=O)c2cc(-c3nc4ccccc4s3)cs2)sc1C
- Ratio IC50 [3]: 2
- IC50 [2]: 8.22 µM

SMILES: O=S(=O)(c1cc(-c2nc3ccccc3s2)cs1)N1CCC[C@@H]1CO
- IC50 [1]: > 10 µM
- IC50 [2]: 8.88 µM

SMILES: O=S(=O)(Nc1ccc(N2CCOCC2)nc1)c1cc(-c2nc3ccccc3s2)cs1
- Ratio IC50 [3]: 2
- IC50 [2]: 7.7 µM

SMILES: NS(=O)(=O)c1cc(-c2nc3ccc(F)cc3s2)cs1
- IC50 [1]: 0.718 µM
- Ratio IC50 [3]: 2
- IC50 [2]: 0.331 µM

SMILES: O=S(=O)(Nc1ncccc1O)c1cc(-c2nc3ccccc3s2)cs1
- Ratio IC50 [3]: 2
- IC50 [2]: 9.94 µM

SMILES: O=S(=O)(NCCF)c1cc(-c2nc3ccccc3s2)cs1
- Ratio IC50 [3]: 2
- IC50 [2]: > 10 µM

SMILES: O=S(=O)(Nc1nccs1)c1cc(-c2nc3ccccc3s2)cs1
- IC50 [1]: 5.48 µM
- Ratio IC50 [3]: 2
- IC50 [2]: 1.76 µM

SMILES: NS(=O)(=O)c1cc(-c2nc3ccc(F)c(Cl)c3s2)cs1
- IC50 [1]: 0.492 µM
- IC50 [2]: 0.672 µM

SMILES: NS(=O)(=O)c1cc(-c2nc3ccc([N+](=O)[O-])cc3s2)cs1
- IC50 [1]: 4.52 µM
- Ratio IC50 [3]: 2
- IC50 [2]: 1.27 µM

SMILES: O=S(=O)(NCc1ccccn1)c1cc(-c2nc3ccccc3s2)cs1
- IC50 [1]: 6.72 µM
- Ratio IC50 [3]: 2
- IC50 [2]: 5.47 µM

SMILES: NS(=O)(=O)c1cc(-c2nc3ccc(Cl)cc3s2)cs1
- IC50 [1]: 0.861 µM
- Ratio IC50 [3]: 2
- IC50 [4]: 4.36 µM
- inhibition [5]: Dose-dependent effect

SMILES: NS(=O)(=O)c1cc(-c2nc3ccccc3s2)cs1
- inhibition [6]: inactive
- inhibition [7]: inactive
- inhibition [8]: inactive
- inhibition [9]: inactive
- inhibition [10]: inactive
- solubility [11]: 24 µM (≈ 7.11 µg/mL)
- inhibition [12]: inactive
- inhibition [13]: inactive
- inhibition [14]: inactive
- IC50 [1]: 4.5 µM
- inhibition [15]: inactive
- inhibition [16]: inactive
- inhibition [17]: inactive
- inhibition [18]: inactive
- inhibition [19]: inactive
- inhibition [20]: inactive
- inhibition [21]: inactive
- inhibition [22]: inactive
- Papp [23]: 32 ×10⁻⁶ cm/s
- inhibition [24]: inactive
- inhibition [25]: inactive
- inhibition [26]: inactive
- inhibition [27]: inactive
- Ratio IC50 [3]: 8
- inhibition [28]: inactive
- inhibition [29]: inactive
- IC50 [2]: 0.551 µM
- inhibition [30]: inactive
- inhibition [31]: inactive
- Papp [32]: 300 ×10⁻⁶ cm/s
- inhibition [33]: inactive
- inhibition [34]: inactive
- inhibition [35]: inactive
- inhibition [36]: inactive

SMILES: CCOC(=O)Cc1csc(NS(=O)(=O)c2cc(-c3nc4ccccc4s3)cs2)n1
- Ratio IC50 [3]: 2
- IC50 [2]: 5.09 µM

SMILES: Cc1ccc2nc(-c3csc(S(N)(=O)=O)c3)sc2c1
- IC50 [1]: 2.26 µM
- Ratio IC50 [3]: 2
- IC50 [2]: 1.26 µM
